The results in this text go back to ChEMBL document CHEMBL3392966, “Antiproliferative activity of synthetic fatty acid amides from renewable resources” (Bioorg Med Chem, 2015).

Converted amounts (≈) assume the structure as drawn.

Data set [1] concerns U-251. Briefly: Antiproliferative activity against human U251 cells after 48 hrs by sulforhodamine B assay. The class given is functional. The conditions noted are these: U-251, 48 h. Put shortly:
(§1)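 Tumor cells grown in RPMI 1640 with 5% fetal bovine serum, with penicillin/streptomycin in experimental cultures. Exposed in 96-well plates to samples in DMSO/RPMI at 0.25, 2.5, 25 and 250 µg/mL, 37 °C, 5% CO2, 48 h. Fixed with 50% trichloroacetic acid before (T0) and after treatment, protein stained with sulforhodamine B and read at 540 nm. GI50, TGI and LC50 in µg/mL from dose-response curves by non-linear regression.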

The subject of data set [2] is MCF7. Briefly: Antiproliferative activity against human MCF7 cells after 48 hrs by sulforhodamine B assay. The class given is functional. The conditions noted are these: MCF7, 48 h. Put shortly: as §1
Data set [3] concerns NCI/ADR-RES. Briefly: Antiproliferative activity against human NCI/ADR-RES cells after 48 hrs by sulforhodamine B assay. The class given is functional. Put shortly: as §1
Data set [4] concerns 786-0. Nature of the data set: Antiproliferative activity against human 786-0 cells after 48 hrs by sulforhodamine B assay. The conditions noted are these: 786-0, 48 h. The class given is functional. The method in brief:
as §1

Data set [5] relates to NCI-H460. Nature of the data set: Antiproliferative activity against human NCI-H460 cells after 48 hrs by sulforhodamine B assay. Format: functional. The conditions noted are these: NCI-H460, 48 h. The method in brief:
as §1

Data set [6] is described as follows: Antiproliferative activity against human PC3 cells after 48 hrs by sulforhodamine B assay. Format: functional. The conditions noted are these: PC-3, 48 h. Put shortly:
as §1

A short description of data set [7]: Antiproliferative activity against human OVCAR3 cells after 48 hrs by sulforhodamine B assay. The class given is functional. The conditions noted are these: OVCAR-3, 48 h. Put shortly: as §1
For data set [8], the system named is Vero. Nature of the data set: Cytotoxicity against african green monkey Vero cells after 48 hrs by sulforhodamine B assay. The conditions noted are these: chlorocebus sabaeus. Format: cell-based.
Data set [9] has as its system U-251. Briefly: Antiproliferative activity against human U251 cells assessed as tumor growth inhibition after 48 hrs by sulforhodamine B assay. The conditions noted are these: U-251, 48 h. Format: functional. Put shortly:
as §1

In data set [10] the test system is MCF7. Briefly: Antiproliferative activity against human MCF7 cells assessed as tumor growth inhibition after 48 hrs by sulforhodamine B assay. The class given is functional. The conditions noted are these: MCF7, 48 h. The method in brief:
as §1

Data set [11] has as its system NCI/ADR-RES. Nature of the data set: Antiproliferative activity against human NCI/ADR-RES cells assessed as tumor growth inhibition after 48 hrs by sulforhodamine B assay. The class given is functional. Put shortly: as §1
The subject of data set [12] is 786-0. Briefly: Antiproliferative activity against human 786-0 cells assessed as tumor growth inhibition after 48 hrs by sulforhodamine B assay. The class given is functional. The conditions noted are these: 786-0, 48 h. Put shortly:
as §1

Data set [13] deals with NCI-H460. Nature of the data set: Antiproliferative activity against human NCI-H460 cells assessed as tumor growth inhibition after 48 hrs by sulforhodamine B assay. Format: functional. The conditions noted are these: NCI-H460, 48 h. Put shortly: as §1
A short description of data set [14]: Antiproliferative activity against human PC3 cells assessed as tumor growth inhibition after 48 hrs by sulforhodamine B assay. The class given is functional. The conditions noted are these: PC-3, 48 h. Put shortly:
as §1

Data set [15] is described as follows: Antiproliferative activity against human OVCAR3 cells assessed as tumor growth inhibition after 48 hrs by sulforhodamine B assay. Format: functional. The conditions noted are these: OVCAR-3, 48 h. Put shortly: as §1
Data set [16] deals with Vero. Briefly: Cytotoxicity against african green monkey Vero cells assessed as tumor growth inhibition after 48 hrs by sulforhodamine B assay. Format: cell-based. The conditions noted are these: chlorocebus sabaeus. The method in brief: (§2)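 Non-tumor lines (human HaCaT keratinocytes; Vero) in RPMI 1640 with 5% FBS, with penicillin/streptomycin added to experimental cultures. 48 h exposure at 0.25–250 µg/mL (DMSO/RPMI), 37 °C, 5% CO2. TCA fixation at time zero and at end, sulforhodamine B protein stain, absorbance 540 nm. TGI (total growth inhibition) from non-linear regression of the dose-response curve.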

The subject of data set [17] is HaCaT. Nature of the data set: Cytotoxicity against human HaCaT cells after 48 hrs by sulforhodamine B assay. The class given is cell-based.
Data set [18] relates to HaCaT. Nature of the data set: Cytotoxicity against human HaCaT cells assessed as tumor growth inhibition after 48 hrs by sulforhodamine B assay. The class given is cell-based. Put shortly:
as §2

Consider `CCCCCCCC/C=C\CCCCCCCC(=O)N[C@H](C)c1ccccc1`, for which the GI50 in the data set on U-251 [1] came to 6.1 µg/mL (≈ 15.8 µM); in the data set with MCF7 [2] it was 6.1 µg/mL (≈ 15.8 µM); in the data set with NCI/ADR-RES [3], 3 µg/mL (≈ 7.78 µM); in the data set on 786-0 [4], 26.8 µg/mL (≈ 69.5 µM); with NCI-H460 [5], 36.6 µg/mL (≈ 94.9 µM); in [6], 46.9 µg/mL (≈ 122 µM). In [7], this molecule registered a GI50 of 56.9 µg/mL (≈ 148 µM). In addition, the LC50 in the data set with Vero [8] was 10.3 µg/mL (≈ 26.7 µM). The TGI in the data set on U-251 [9] was determined as 28.3 µg/mL (≈ 73.4 µM); in the data set on MCF7 [10] it was 40.8 µg/mL (≈ 106 µM); with NCI/ADR-RES [11], 35.3 µg/mL (≈ 91.5 µM); in the data set with 786-0 [12] it was 84.8 µg/mL (≈ 220 µM); in the data set with NCI-H460 [13] it was 106 µg/mL (≈ 274 µM); in [14], 162 µg/mL (≈ 419 µM). In addition, the TGI in data set [15] is over 250 µg/mL; in the data set with Vero [16], 43 µg/mL (≈ 112 µM).

Take `CCCCCCCC/C=C\CCCCCCCC(=O)N[C@@H](C)c1ccccc1`: the GI50 with U-251 [1] turned out to be 5.1 µg/mL (≈ 13.2 µM); in the data set on MCF7 [2], 7.17 µg/mL (≈ 18.6 µM); in the data set on NCI/ADR-RES [3], 0.3 µg/mL (≈ 0.778 µM); in the data set with 786-0 [4] it was 10.3 µg/mL (≈ 26.7 µM); in the data set on NCI-H460 [5], 15.2 µg/mL (≈ 39.4 µM); in data set [6], 13.7 µg/mL (≈ 35.5 µM). Halving of growth in data set [7] (GI50) required 10.5 µg/mL (≈ 27.2 µM). For the same molecule, in the data set with HaCaT [17], the LC50 was 6.4 µg/mL (≈ 16.6 µM). In addition, the TGI in the data set on U-251 [9] is 17.8 µg/mL (≈ 46.2 µM); in the data set with MCF7 [10] it was 43 µg/mL (≈ 112 µM); in the data set with NCI/ADR-RES [11] it was 7.1 µg/mL (≈ 18.4 µM); in the data set on 786-0 [12], 45.8 µg/mL (≈ 119 µM); in the data set on NCI-H460 [13], 49.3 µg/mL (≈ 128 µM); in [14] it was 47.1 µg/mL (≈ 122 µM). Also, the figures for the TGI (in data set [15]; in the data set on HaCaT [18]) were 45.5 µg/mL (≈ 118 µM) and 36.8 µg/mL (≈ 95.4 µM), respectively.

Turning to `CCCCCC[C@@H](O)C/C=C\CCCCCCCC(=O)NCCO`, the GI50 in the data set on U-251 [1] worked out at 3.6 µg/mL (≈ 10.5 µM); with MCF7 [2], 6.5 µg/mL (≈ 19 µM); with NCI/ADR-RES [3] it was 2.8 µg/mL (≈ 8.2 µM); in the data set on 786-0 [4], 6.6 µg/mL (≈ 19.3 µM); in the data set on NCI-H460 [5], 4.1 µg/mL (≈ 12 µM); in data set [6], 6.3 µg/mL (≈ 18.4 µM). This molecule gave a GI50 in data set [7] of 4.1 µg/mL (≈ 12 µM). Moreover, the LC50 in the data set on Vero [8] came out at 3.4 µg/mL (≈ 9.96 µM). The TGI amounted to 6.5 µg/mL (≈ 19 µM) with U-251 [9]; 3.7 µg/mL (≈ 10.8 µM) with MCF7 [10]; 5.4 µg/mL (≈ 15.8 µM) in the data set on NCI/ADR-RES [11]; 20.4 µg/mL (≈ 59.7 µM) with 786-0 [12]; 9.8 µg/mL (≈ 28.7 µM) in the data set on NCI-H460 [13]; 23.5 µg/mL (≈ 68.8 µM) in data set [14]. Besides, the TGI in [15] stood at 8.8 µg/mL (≈ 25.8 µM); in the data set with Vero [16] it was 7.6 µg/mL (≈ 22.3 µM).

As to `CCCCCCCCCCCCCCCCCC(=O)N1CCCC1`, the GI50 is 8 µg/mL (≈ 23.7 µM) with U-251 [1]; 7.4 µg/mL (≈ 21.9 µM) in the data set on MCF7 [2]; 7.1 µg/mL (≈ 21 µM) in the data set with NCI/ADR-RES [3]; 14 µg/mL (≈ 41.5 µM) in the data set on 786-0 [4]; 10.8 µg/mL (≈ 32 µM) in the data set with NCI-H460 [5]; 9.4 µg/mL (≈ 27.8 µM) in data set [6]. Further, the GI50 in data set [7] turned out to be 7.3 µg/mL (≈ 21.6 µM). For the same molecule, the LC50 in the data set on HaCaT [17] amounted to 6.3 µg/mL (≈ 18.7 µM). The TGI was 32.5 µg/mL (≈ 96.3 µM) with U-251 [9]; 39.9 µg/mL (≈ 118 µM) in the data set with MCF7 [10]; 43.5 µg/mL (≈ 129 µM) in the data set on NCI/ADR-RES [11]; 48.4 µg/mL (≈ 143 µM) with 786-0 [12]; 56.8 µg/mL (≈ 168 µM) in the data set on NCI-H460 [13]; 36 µg/mL (≈ 107 µM) in data set [14]. Besides, the TGI turned out to be 68.5 µg/mL (≈ 203 µM) in data set [15] and 27.4 µg/mL (≈ 81.2 µM) in the data set with HaCaT [18].

Regarding `COc1cccc2c1C(=O)c1c(O)c3c(c(O)c1C2=O)C[C@@](O)(C(=O)CO)C[C@@H]3O[C@H]1C[C@H](N)[C@H](O)[C@H](C)O1` [DOXORUBICIN], the TGI in the data set on U-251 [9] was 0.92 µg/mL (≈ 1.69 µM); in the data set with MCF7 [10] it was 3.3 µg/mL (≈ 6.07 µM); in the data set on NCI/ADR-RES [11], 1.6 µg/mL (≈ 2.94 µM); in the data set with 786-0 [12], over 25 µg/mL; in the data set on NCI-H460 [13] it was 4.9 µg/mL (≈ 9.02 µM); in data set [14], 11.7 µg/mL (≈ 21.5 µM). For the same molecule, the TGI in [15] turned out to be 7.6 µg/mL (≈ 14 µM); with HaCaT [18], 2.3 µg/mL (≈ 4.23 µM); in the data set on Vero [16], 4.1 µg/mL (≈ 7.54 µM).

Consider `CCCCCCCC/C=C\CCCCCCCC(=O)NCCO` [OLEOYLETHANOLAMIDE], for which the GI50 in the data set on U-251 [1] amounted to 27.3 µg/mL (≈ 83.9 µM); with MCF7 [2], 25.9 µg/mL (≈ 79.6 µM); in the data set with NCI/ADR-RES [3], 9.1 µg/mL (≈ 28 µM); in the data set on 786-0 [4], 35.4 µg/mL (≈ 109 µM); in the data set on NCI-H460 [5], 36.5 µg/mL (≈ 112 µM); in data set [6], 16.9 µg/mL (≈ 51.9 µM). In addition, it took 35.4 µg/mL (≈ 109 µM) to inhibit growth in data set [7] by half (GI50). The same molecule returned an LC50 with HaCaT [17] of 14.4 µg/mL (≈ 44.2 µM). The TGI in the data set with U-251 [9] is 51.3 µg/mL (≈ 158 µM); in the data set on MCF7 [10], 66.7 µg/mL (≈ 205 µM); in the data set on NCI/ADR-RES [11], 39.5 µg/mL (≈ 121 µM); in the data set on 786-0 [12], 64.6 µg/mL (≈ 198 µM); with NCI-H460 [13], 81 µg/mL (≈ 249 µM); in [14], 44.2 µg/mL (≈ 136 µM). For the same molecule, the TGI in [15] was found to be 71.7 µg/mL (≈ 220 µM); with HaCaT [18] it was 53.5 µg/mL (≈ 164 µM).
